From ChEMBL document CHEMBL1129639, “Synthesis and cardiotonic activity of novel pyrimidine derivatives: crystallographic and quantum chemical studies” (J Med Chem, 1996)

Key:
Type in all cases: functional
Cavia porcellus [1] = organism: Cavia porcellus; experiment: Effect on the contractile force of spontaneously beating atria from Reserpine-treated guinea pigs as percentage variation from the control at concentration of 10E-5 M
How it was run: (§1)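 Atria from reserpine-treated guinea pigs (reserpine 2 mg/kg ip, 48 and 24 h before death; only tyramine-unresponsive preparations used). Bath solution at 29 °C, gassed 95% O2/5% CO2, pH 7.5, resting tension […]. After 90 min equilibration, compound added cumulatively, 5 min per concentration. Isometric developed-tension amplitude or beating rate given as % variation from untreated control. Mean ± SEM, 6-10 assays.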

Cavia porcellus [2] = organism: Cavia porcellus; experiment: Effect on the contractile force of spontaneously beating atria from Reserpine-treated guinea pigs as percentage variation from the control at concentration of 10E-6 M; how it was run: as §1
Cavia porcellus [3] = organism: Cavia porcellus; experiment: Effect on the contractile force of spontaneously beating atria from Reserpine-treated guinea pigs as percentage variation from the control at concentration of 3 x 10E-4 M; how it was run: as §1
Cavia porcellus [4] = organism: Cavia porcellus; experiment: Effect on the contractile force of spontaneously beating atria from Reserpine-treated guinea pigs as percentage variation from the control at concentration of 3 x 10E-5 M; how it was run: as §1
Cavia porcellus [5] = organism: Cavia porcellus; experiment: Effect on the contractile force of spontaneously beating atria from Reserpine-treated guinea pigs as percentage variation from the control at concentration of 3 x 10E-6 M; how it was run: as §1
Cavia porcellus [6] = organism: Cavia porcellus; experiment: Effect on the frequency rate of spontaneously beating atria from Reserpine-treated guinea pigs as percentage variation from the control at concentration of 10E-3 M; how it was run: as §1
Cavia porcellus [7] = organism: Cavia porcellus; experiment: Effect on the frequency rate of spontaneously beating atria from Reserpine-treated guinea pigs as percentage variation from the control at concentration of 10E-4 M; how it was run: as §1
Cavia porcellus [8] = organism: Cavia porcellus; experiment: Effect on the frequency rate of spontaneously beating atria from Reserpine-treated guinea pigs as percentage variation from the control at concentration of 10E-5 M; how it was run: as §1
Cavia porcellus [9] = organism: Cavia porcellus; experiment: Effect on the frequency rate of spontaneously beating atria from Reserpine-treated guinea pigs as percentage variation from the control at concentration of 10E-6 M; how it was run: as §1
Cavia porcellus [10] = organism: Cavia porcellus; experiment: Compound was evaluated for its effect on the frequency rate of spontaneously beating atria from Reserpine-treated guinea pigs as percentage variation from the control at concentration of 3 x 10E-4 M; how it was run: as §1
Cavia porcellus [11] = organism: Cavia porcellus; experiment: Compound was evaluated for its effect on the frequency rate of spontaneously beating atria from Reserpine-treated guinea pigs as percentage variation from the control at concentration of 3 x 10E-5 M; how it was run: as §1
Cavia porcellus [12] = organism: Cavia porcellus; experiment: Compound was evaluated for its effect on the frequency rate of spontaneously beating atria from Reserpine-treated guinea pigs as percentage variation from the control at concentration of 3 x 10E-6 M; how it was run: as §1
Cavia porcellus [13] = organism: Cavia porcellus; experiment: Effect on the contractile force of spontaneously beating atria from Reserpine-treated guinea pigs as percentage variation from the control at concentration of 10E-3 M; how it was run: as §1
Cavia porcellus [14] = organism: Cavia porcellus; experiment: Effect on the contractile force of spontaneously beating atria from Reserpine treated guinea pigs as percentage variation from the control at concentration of 10E-4 M; how it was run: as §1

SMILES	Variation (Cavia porcellus [1]) [%]	Variation (Cavia porcellus [2]) [%]	Variation (Cavia porcellus [3]) [%]	Variation (Cavia porcellus [4]) [%]	Variation (Cavia porcellus [5]) [%]	Variation (Cavia porcellus [6]) [%]	Variation (Cavia porcellus [7]) [%]	Variation (Cavia porcellus [8]) [%]	Variation (Cavia porcellus [9]) [%]	Variation (Cavia porcellus [10]) [%]	Variation (Cavia porcellus [11]) [%]	Variation (Cavia porcellus [12]) [%]	Variation (Cavia porcellus [13]) [%]	Variation (Cavia porcellus [14]) [%]
CCc1nc(N(C)C)ncc1C(=O)O	4.47	0	14.69	6.17	2.44	-7.69	1.11	0	0	-4.79	0	0	22.03	6.67
CCOC(=O)c1cnc(N(C)C)nc1CC	-39.54	0	–	-67.44	0	–	-100	-9.37	–	–	-14.76	-6.25	–	-100
CCOC(=O)c1cnc(N(C)C)nc1C(F)(F)F	10.67	7.15	-47.85	-3.61	11.26	-19.35	-6.66	-3.23	0	-6.66	-3.61	0	-60.44	-30.35
CC(C)c1nc(N(C)C)ncc1C(=O)O	7.13	1.79	16.41	7.79	4.06	-28.57	-14.28	-3.13	0	-17.58	-10.71	-3.13	23.17	11.77
COCc1nc(N(C)C)ncc1C(=O)O	9.99	5.46	8.19	9.72	9.16	-9.37	-6.25	0	0	-6.25	-3.12	0	5.92	8.24
COCc1ccnc(N(C)C)n1	0	0	-11.89	-8.02	0	-9.33	-4	-1.33	0	4	-4	0	-20.93	-9.03
CN(C)c1ncc(C(=O)O)c(-c2ccccc2)n1	11.47	6.62	14.22	12.11	10.63	-6.25	-3.12	0	0	-3.12	0	0	18.2	12.75
Cc1ccnc(N(C)C)n1	8.9	0	22.47	16.76	2.27	-17.34	0	0	0	-6.25	0	0	-36.67	19.04
CCOC(=O)c1cnc(N(C)C)nc1C(C)C	1.06	0	-100	-34.22	3.19	–	-2.94	-3.51	-3.85	-100	-0.91	-2.94	–	-57.53
CCCc1nc(N(C)C)ncc1C(=O)OCC	-57.89	0	–	-100	-5.29	–	–	–	0	–	–	–	–	0
CN(C)c1ncc(C(=O)O)c(C(F)(F)F)n1	9.45	2.25	14.96	13.44	6.15	-14.28	-3.03	-2.85	0	-9.09	-3.03	0	9.52	14.03
CCOC(=O)c1cnc(N(C)C)nc1C(C)(C)C	-12.52	0	–	-50.08	2.08	–	-100	4.76	0	–	-7.64	0	–	-100
CC(C)c1ccnc(N(C)C)n1	-8.84	0	-86.36	-28.95	0	-100	-41.66	-5.15	0	-41.66	-17.26	-5.15	-100	-68.77
CCOC(=O)c1cnc(N(C)C)nc1-c1ccccc1	12.05	1.73	-70.37	2.25	10.24	-100	-3.7	3.7	0	-14.81	7.4	0	-100	-40.74
CN(C)c1nccc(C(F)(F)F)n1	-12.62	0	-83.03	-30.94	2.47	-100	-22.58	-3.23	0	-32.26	-3.68	0	-100	-67.95
CN(C)c1nccc(-c2ccccc2)n1	7.52	0	-23.76	5.57	4.67	-100	0	0	0	-13.33	0	0	-100	-12.16
CN(C)c1nccc(C(C)(C)C)n1	-5.56	0	-34.94	-24.35	1.13	-40	-16.66	-6.66	0	-30.01	-13.33	0	-35.14	-37.31
CCc1ccnc(N(C)C)n1	15.05	5.39	-43.95	9.21	9.91	-42.41	-14.95	-3.03	0	-28.91	-4.77	0	-84.45	-10.54
CCCc1nc(N(C)C)ncc1C(=O)O	11.21	5.38	19.73	15.72	8.66	-4.28	-2.85	-2.85	0	-5.71	-2.85	0	23.61	18.35
CN(C)c1ncc(C(=O)O)cn1	7.54	3.76	8.34	10.48	6.36	6.25	3.44	3.12	0	3.44	3.44	0	9.64	9.39
